Data on 8 molecules can be found in ChEMBL document CHEMBL1146489, “Aspochalasins I, J, and K: three new cytotoxic cytochalasans of Aspergillus flavipes from the rhizosphere of Ericameria laricifolia of the Sonoran Desert” (J Nat Prod, 2004).

Common to all, as to assay type: functional, cell-based
In experiment [1] the test system is NCI-H460. Put plainly: Cytotoxicity against human NCI-H460 cells after 48 hrs by MTT assay. Conditions: NCI-H460, 48 h. In short, it runs like this:
(§1)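 Human tumour cells (NCI-H460 lung, MCF-7 breast, SF-268 glioma) exposed to compounds for 48 h in RPMI 1640 with 10% fetal bovine serum; viability read by tetrazolium-based colorimetric MTT assay.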
On the technique in general: Formazan colour is commonly taken as a measure of viable cells.

Experiment [2] relates to SF-268. In words: Cytotoxicity against human SF268 cells after 48 hrs by MTT assay. Conditions: SF-268, 48 h. In short, it runs like this: as §1
Experiment [3] concerns MCF7. In words: Cytotoxicity against human MCF7 cells after 48 hrs by MTT assay. Conditions: MCF7, 48 h. The essentials: as §1

For the molecule `CC1=C[C@@H]2/C=C(\C)CCCC(O)/C=C/C(=O)[C@]23C(=O)N[C@@H](CC(C)C)[C@@H]3[C@@H]1C` (stereo partly drawn), the figures for the IC50 in experiment [1], in experiment [2] and in experiment [3] were 3.5 µM, 9.5 µM and 5 µM, respectively.

As for `CC1=C[C@@H]2/C=C(\C)CC[C@H](O)[C@@H](O)/C=C/C(=O)[C@]23C(=O)N[C@@H](CC(C)C)[C@@H]3[C@@H]1C` [ASPOCHALASIN C], the IC50 – broadly, the concentration that gives 50% inhibition – is 5 µM in experiment [1], 3.9 µM in experiment [2] and 7.7 µM in experiment [3].

For the molecule `CC1=C[C@@H]2/C=C(\C)CC[C@H](O)[C@H](O)/C=C/C(=O)[C@]23C(=O)N[C@@H](CC(C)C)[C@@H]3[C@@H]1C` [ASPOCHALASIN D], the IC50 in experiment [1] stood at 3.4 µM; in experiment [2], 5 µM; in experiment [3], 5.3 µM.

For `CC1=C[C@@H]2/C=C(\C)CC[C@H](O)[C@H](O)[C@@H](O)CC(=O)[C@]23C(=O)N[C@@H](CC(C)C)[C@@H]3[C@@H]1C` [ASPOCHALASIN E], the values for the IC50 in experiment [1], in experiment [2] and in experiment [3] were 31.5 µM, 52.6 µM and 30.4 µM, respectively.

`CC1=C[C@@H]2/C=C(\C)CC[C@H](O)[C@H](O)/C=C/C(=O)O[C@]23C(=O)N[C@@H](CC(C)C)[C@@H]3[C@@H]1C` [ASPOCHALASIN I]: the IC50 in experiment [1] came to 22.1 µM; in experiment [2], 19.9 µM; in experiment [3], 33.4 µM.

For `CC1=C[C@@H]2/C=C(\C)CCC[C@H](O)/C=C/C(=O)O[C@]23C(=O)N[C@@H](CC(C)C)[C@@H]3[C@@H]1C` [ASPOCHALASIN J], the IC50 stood at 55.2 µM in experiment [1], 13.4 µM in experiment [2] and 14.9 µM in experiment [3].

Turning to `CO[C@H]1[C@@H](O)CC/C(C)=C/[C@H]2C=C(C)[C@@H](C)[C@H]3[C@H](CC(C)C)NC(=O)[C@]32C(=O)C[C@@H]1O` [ASPOCHALASIN K], the IC50 in experiment [1] was found to be 14.3 µM; in experiment [2] it was 19.9 µM; in experiment [3], 13.1 µM.

`CC(=O)O[C@H]1C(=O)[C@@]2(C)[C@H]([C@H](OC(=O)c3ccccc3)[C@]3(O)C[C@H](OC(=O)[C@H](O)[C@@H](NC(=O)c4ccccc4)c4ccccc4)C(C)=C1C3(C)C)[C@]1(OC(C)=O)CO[C@@H]1C[C@@H]2O` [PACLITAXEL]: the IC50 in experiment [1] is 0.0095 µM; in experiment [2], 0.0217 µM.
